Test results published in ChEMBL document CHEMBL2331188, “Synthesis and biochemical activities of antiproliferative amino acid and phosphate derivatives of microtubule-disrupting β-lactam combretastatins” (Eur J Med Chem, 2013).
≈ marks a conversion by molar mass, not a printed value. Blank lines part the entries; values can stand above or below the compound they belong to. Calls of active or inactive are those of the source. The rule behind the calls is not given here.

What was measured:
[1] = Solubility in human plasma; assay type: ADME, cell-free
MCF7 [2] = experiment: Antiproliferative activity against human MCF7 cells assessed as inhibition of cell growth after 72 hrs by MTT assay; assay type: functional, cell-based; conditions: MCF7, 72 h
Outline: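 MCF-7 cells in MEM with 10% FBS, 2 mM L-glutamine, penicillin/streptomycin and 1% non-essential amino acids. Seeded at 2.5 × 10⁴ cells/mL, grown 24 h at 37 °C, then dosed from ethanol stocks over 1 nM–100 µM for 72 h; vehicle was ethanol 1% v/v. Read-out was MTT at 1 mg/mL for 2 h, solubilised in DMSO, absorbance relative to control as 100% viability. Triplicate; mean ± S.E.M of at least three experiments.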

[3] = Aqueous solubility of the compound after 24 hrs by HPLC analysis; assay type: physicochemical; conditions: aqueous medium
Outline: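 Compound was shaken in water at 300 shakes/min for 24 h, then filtered. The filtrate was quantified by HPLC on a C18 column with acetonitrile/water 70:30 at 1 mL/min, detection at 254 nm. The value is the maximum of n = 3.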

MCF7 [4] = experiment: Induction of microtubule depolymerization in human MCF7 cells assessed as complete loss of microtubule formation at 100 nM after 16 hrs by immunofluorescence analysis; assay type: cell-based
Outline: (§1)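 MCF-7 cells seeded at 1 × 10⁵ per well on chamber slides and treated 16 h; vehicle was 1% ethanol v/v. Fixed in methanol at −20 °C for 30 min and blocked in 5% BSA/PBST. Stained with anti-α-tubulin DM1A (1:20) and then FITC anti-mouse (1:100), each 1 h at room temperature, with DAPI counterstain. Imaged by confocal microscopy; three separate experiments.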

[5] = Half life in human plasma at pH 4 to 9; assay type: ADME, cell-free
MCF7 [6] = experiment: Induction of cell cycle arrest in human MCF7 cells assessed as accumulation of cells in sub-G1 phase at 100 nM after 48 hrs by propidium iodide staining based flow cytometry; assay type: functional
Outline: (§2)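 MCF-7 cells seeded at 1 × 10⁵ cells/cm³ and treated after 24 h for 48 h; vehicle was 1% ethanol v/v. Cells were fixed in 70% ethanol:PBS overnight at −20 °C, then stained with RNase 0.5 mg/mL and propidium iodide 0.15 mg/mL for 30 min at 37 °C. Analysed by flow cytometry, at least 10,000 gated cells, sub-diploid counted as sub-G1. Mean ± SEM of at least three experiments; one-way ANOVA with Bonferroni test.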

MCF7 [7] = experiment: Induction of mitotic catastrophe in human MCF7 cells at 100 nM after 16 hrs by immunofluorescence analysis; assay type: functional, cell-based; outline: as §1
Bos taurus [8] = species on record: Bos taurus; experiment: Inhibition of bovine brain tubulin polymerization at 10 uM measured every 30s for 60 mins by spectrophotometric analysis
MCF7 [9] = experiment: Induction of cell cycle arrest in human MCF7 cells assessed as accumulation of cells in G2/M phase at 100 nM after 48 hrs by propidium iodide staining based flow cytometry; assay type: functional; outline: as §2
Bos taurus [10] = species on record: Bos taurus; experiment: Inhibition of bovine brain tubulin polymerization measured every 30s for 60 mins by spectrophotometric analysis
[11] = Inhibition of bovine brain tubulin polymerization measured every 30s for 30 mins by spectrophotometric analysis; set-up: species or system Bos taurus
Colon 26 = experiment: Antiproliferative activity against mouse Colon 26 cells assessed as inhibition of cell growth; assay type: functional, cell-based
[12] = Solubility in human plasma at pH 7.2 to 7.5; assay type: ADME, cell-free
MCF7 [13] = experiment: Induction of cell cycle arrest in human MCF7 cells assessed as accumulation of cells in G2/M phase at 1 uM after 48 hrs by propidium iodide staining based flow cytometry; assay type: functional; outline: as §2
MCF7 [14] = experiment: Induction of microtubule depolymerization in human MCF7 cells assessed as complete loss of microtubule formation at 1 uM after 16 hrs by immunofluorescence analysis; assay type: cell-based; outline: as §1
MCF7 [15] = experiment: Induction of mitotic catastrophe in human MCF7 cells at 1 uM after 16 hrs by immunofluorescence analysis; assay type: functional, cell-based; outline: as §1
MCF7 [16] = experiment: Induction of cell cycle arrest in human MCF7 cells assessed as accumulation of cells in sub-G1 phase at 1 uM after 48 hrs by propidium iodide staining based flow cytometry; assay type: functional; outline: as §2

IC50 (MCF7 [2]): 9800 nM
Compound: COc1ccc([C@H]2[C@H](c3ccccc3)C(=O)N2c2cc(OC)c(OC)c(OC)c2)cc1NC(=O)[C@@H](N)CCCCN

IC50 (MCF7 [2]): 1100 nM
Compound: COc1ccc([C@H]2[C@H](c3ccccc3)C(=O)N2c2cc(OC)c(OC)c(OC)c2)cc1NC(=O)CN

half-life [5]: > 24 h
Compound: COc1ccc([C@H]2[C@H](c3ccccc3)C(=O)N2c2cc(OC)c(OC)c(OC)c2)cc1N

half-life [5]: > 24 h
Compound: COc1ccc([C@H]2[C@H](c3ccc(N)cc3)C(=O)N2c2cc(OC)c(OC)c(OC)c2)cc1

solubility at 24 h [3]: 110 µg/mL (≈ 201 µM)
IC50 (MCF7 [2]): 1100 nM
Compound: CC[C@H](C)[C@H](N)C(=O)Nc1cc([C@H]2[C@H](c3ccccc3)C(=O)N2c2cc(OC)c(OC)c(OC)c2)ccc1OC

solubility at 24 h [3]: 200 µg/mL (≈ 383 µM)
IC50 (MCF7 [2]): 780 nM
Compound: COc1ccc([C@H]2[C@H](c3ccccc3)C(=O)N2c2cc(OC)c(OC)c(OC)c2)cc1NC(=O)[C@@H](N)CO

half-life [5]: > 24 h
inhibition (Bos taurus [10]): Dose-dependent effect
IC50 [11]: 5200 nM
solubility at 24 h [3]: 110 µg/mL (≈ 206 µM)
IC50 (MCF7 [2]): 460 nM
Compound: COc1ccc([C@H]2[C@H](c3ccccc3)C(=O)N2c2cc(OC)c(OC)c(OC)c2)cc1NC(=O)[C@@H](N)C(C)C
Activity (MCF7 [13]): Active
Activity (MCF7 [14]): Active
Activity (MCF7 [15]): Active
Activity (MCF7 [16]): Active

solubility at 24 h [3]: 370 µg/mL (≈ 732 µM)
IC50 (MCF7 [2]): 760 nM
Compound: COc1ccc([C@H]2[C@H](c3ccccc3)C(=O)N2c2cc(OC)c(OC)c(OC)c2)cc1NC(=O)[C@H](C)N

Second part, the compound before the results:

Compound: COc1ccc(/C=C\c2cc(OC)c(OC)c(OC)c2)cc1N
solubility [1]: 3300 µg/mL (≈ 10500 µM)

Compound: COc1ccc([C@H]2[C@H](c3ccccc3)C(=O)N2c2cc(OC)c(OC)c(OC)c2)cc1NC(=O)[C@@H](N)Cc1ccc(O)cc1
IC50 (MCF7 [2]): 740 nM

Compound: COc1ccc([C@H]2[C@H](c3ccc(NC(=O)[C@@H](N)C(C)C)cc3)C(=O)N2c2cc(OC)c(OC)c(OC)c2)cc1
solubility at 24 h [3]: 4 µg/mL (≈ 7.5 µM)
IC50 (MCF7 [2]): 50 nM

Compound: COc1ccc([C@H]2[C@H](c3ccc(O)cc3)C(=O)N2c2cc(OC)c(OC)c(OC)c2)cc1OP(=O)(O)O
Activity (MCF7 [4]): Active
half-life [5]: > 24 h
Activity (MCF7 [6]): Active
Activity (MCF7 [7]): Active
inhibition (Bos taurus [8]): inactive
Activity (MCF7 [9]): Active
solubility at 24 h [3]: 140 µg/mL (≈ 263 µM)
IC50 (MCF7 [2]): 22 nM

Compound: COc1ccc([C@H]2[C@H](c3ccc(NC(=O)[C@H](C)N)cc3)C(=O)N2c2cc(OC)c(OC)c(OC)c2)cc1
IC50 (MCF7 [2]): 35 nM

Compound: COc1ccc([C@H]2[C@H](c3ccc(NC(=O)[C@@H](N)CO)cc3)C(=O)N2c2cc(OC)c(OC)c(OC)c2)cc1
IC50 (MCF7 [2]): 860 nM

Compound: COc1ccc([C@H]2[C@H](c3ccccc3)C(=O)N2c2cc(OC)c(OC)c(OC)c2)cc1NC(=O)[C@@H](N)Cc1ccccc1
IC50 (MCF7 [2]): 1130 nM

Compound: COc1ccc([C@H]2[C@H](c3ccccc3)C(=O)N2c2cc(OC)c(OC)c(OC)c2)cc1OP(=O)(O)O
Activity (MCF7 [6]): Active
inhibition (Bos taurus [8]): inactive
Activity (MCF7 [9]): Active
solubility at 24 h [3]: 300 µg/mL (≈ 582 µM)
IC50 (MCF7 [2]): 71 nM

Compound: COc1ccc([C@H]2[C@H](c3cccs3)C(=O)N2c2cc(OC)c(OC)c(OC)c2)cc1OP(=O)(O)O
Activity (MCF7 [4]): Active
Activity (MCF7 [6]): Active
Activity (MCF7 [7]): Active
Activity (MCF7 [9]): Active
solubility at 24 h [3]: 450 µg/mL (≈ 863 µM)
IC50 (MCF7 [2]): 20 nM

Compound: COc1ccc([C@H]2[C@H](c3ccc(NC(=O)CN)cc3)C(=O)N2c2cc(OC)c(OC)c(OC)c2)cc1
half-life [5]: > 24 h
solubility at 24 h [3]: 60 µg/mL (≈ 122 µM)
IC50 (MCF7 [2]): 91 nM

Compound: COc1ccc([C@H]2[C@H](c3ccc(O)cc3)C(=O)N2c2cc(OC)c(OC)c(OC)c2)cc1O
half-life [5]: > 24 h

Compound: COc1ccc([C@H]2[C@H](c3ccc(NC(=O)[C@@H](N)Cc4ccccc4)cc3)C(=O)N2c2cc(OC)c(OC)c(OC)c2)cc1
Activity (MCF7 [4]): Active
Activity (MCF7 [6]): Active
Activity (MCF7 [7]): Active
inhibition (Bos taurus [10]): Dose-dependent effect
IC50 [11]: 2400 nM
Activity (MCF7 [9]): Active
solubility at 24 h [3]: 140 µg/mL (≈ 241 µM)
IC50 (MCF7 [2]): 27 nM

Compound: COc1ccc([C@H]2[C@H](c3ccc(NC(=O)[C@@H](N)CCCCN)cc3)C(=O)N2c2cc(OC)c(OC)c(OC)c2)cc1
IC50 (MCF7 [2]): 690 nM

Compound: COc1ccc(/C=C\c2cc(OC)c(OC)c(OC)c2)cc1NC(=O)[C@@H](N)CO [OMBRABULIN]
IC50 (Colon 26): 27.2 nM
solubility [12]: 110 µg/mL (≈ 273 µM)
solubility [1]: 3300 µg/mL (≈ 8200 µM)
